Data set [1] has as its system Plasmodium falciparum. Nature of the data set: Antiplasmodial activity against Plasmodium falciparum 3D7 trophozoites infected in human erythrocytes assessed as [3H]hypoxanthine incorporation into nucleic acid after 30 hrs by beta-scintillation counting. It counts as functional, organism-based.
Data set [2] has as its target T1, Plasmepsin II (Plasmodium falciparum, UniProt P46925). The data set can be described thus: Inhibition of Plasmodium falciparum plasmepsin-2.
The subject of data set [3] is Plasmodium falciparum. The data set can be described thus: Antiplasmodial activity against Plasmodium falciparum infected in human erythrocytes assessed as inhibition of parasite growth. The data set is classed as functional. The conditions noted are these: read-out: ED50 (the source's name).
Data set [4] has as its target Plasmepsin II (Plasmodium falciparum) (UniProt P46925). Nature of the data set: Inhibition of Plasmodium falciparum plasmepsin-2 expressed in Escherichia coli BL21 (DE3) at 1 uM after 30 min by FRET assay.
The target of data set [5] is T1, Plasmepsin II. The data set can be described thus: Competitive inhibition of Plasmodium falciparum plasmepsin-2 expressed in Escherichia coli BL21 (DE3) after 30 min by FRET assay. The essentials:
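Recombinant mature Plm II from inclusion bodies, refolded and activated in 0.1 M sodium citrate pH 4.7, stored in 20 mM Tris-HCl pH 8.5 with 0.25 M NaCl. FRET assay in NaOAc buffer pH 5.0 using 2.5 nM enzyme and 1 μM DABCYL-Glu-Arg-Nle-Phe-Leu-Ser-Phe-Pro-EDANS substrate. Inhibitor, enzyme and substrate incubated 30 min at 37 C; EDANS fluorescence read at excitation 336 nm.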

Data set [6] addresses Plasmepsin II (Plasmodium falciparum) (UniProt P46925). The data set can be described thus: Inhibition of Plasmodium falciparum plasmepsin-2 expressed in Escherichia coli BL21 (DE3) at 1 uM after 1 to 2 hrs.
The target is the same in data set [7]. Nature of the data set: Inhibition of Plasmodium falciparum plasmepsin-2 expressed in Escherichia coli BL21 (DE3) assessed as residual activity at 1 uM measured after overnight dialysis by spun column chromatography.
Data set [8] has the same target. Nature of the data set: Irreversible inhibition of Plasmodium falciparum plasmepsin-2 expressed in Escherichia coli BL21 (DE3) at 1 uM measured after overnight dialysis by spun column chromatography.
The next data set concerns the target Cathepsin D (Homo sapiens, UniProt P07339). The data set can be described thus: Inhibition of human cathepsin D after 30 mins by FRET assay.
Data set [9] in a line: Selectivity ratio of IC50 for human cathepsin D to IC50 for Plasmodium falciparum plasmepsin-2 expressed in Escherichia coli BL21 (DE3).
Data set [10] deals with CHO. Nature of the data set: Cytotoxicity against CHO cells at 10 uM after 24 hrs by MTS assay. It counts as cell-based, Cricetulus griseus. The following applies: chinese hamster. For orientation: Tetrazolium assays rely on reduction of a dye to a coloured formazan, in cell work by metabolically active cells.
Data set [11] in a line: Selectivity ratio of Ki for human cathepsin D to Ki for Plasmodium falciparum plasmepsin-2.
Data set [12] concerns the target T1, Plasmepsin II. The data set can be described thus: Inhibition of Plasmodium falciparum plasmepsin-2 expressed in Escherichia coli BL21 (DE3) after 40 min by Kitz-Wilson plot analysis.
In data set [13] the target is Plasmepsin II (Plasmodium falciparum) (UniProt P46925). The data set can be described thus: Inhibition of Plasmodium falciparum plasmepsin-2 expressed in Escherichia coli BL21 (DE3) at compound to substrate ratio of 1:1 to 1: 5 after 2 hrs by FRET assay.
Data set [14] deals with CHO. The data set can be described thus: Cytotoxicity against CHO cells at 100 ug/mL after 24 hrs by MTS assay. The following applies: chinese hamster. The data set is classed as cell-based, Cricetulus griseus.
Data set [15] relates to CHO. The data set can be described thus: Cytotoxicity against CHO cells at 250 ug/mL after 24 hrs by MTS assay. The conditions noted are these: chinese hamster. It counts as cell-based, Cricetulus griseus.
The nature of data set [16]: Selectivity ratio of Ki for human cathepsin D to Ki for Plasmodium falciparum recombinant plasmepsin-2.
Data set [17] has as its system Plasmodium falciparum. Nature of the data set: Antiplasmodial activity against Plasmodium falciparum assessed as inhibition of parasite growth at 20 uM. The data set is classed as functional.

SMILES strings stand for the structures. The source made the active and inactive calls. The rule behind the calls is not given here.

A word on the IC50: it is the point on the concentration scale where inhibition reaches its midpoint. A word on the Ki: it is the dissociation constant of the complex between target and ligand, obtained from inhibition or displacement. A lower Ki goes with tighter binding. A word on the inhibition: it is the drop in the measured response relative to a control, in per cent.

T1 sequence (P46925 whole entry): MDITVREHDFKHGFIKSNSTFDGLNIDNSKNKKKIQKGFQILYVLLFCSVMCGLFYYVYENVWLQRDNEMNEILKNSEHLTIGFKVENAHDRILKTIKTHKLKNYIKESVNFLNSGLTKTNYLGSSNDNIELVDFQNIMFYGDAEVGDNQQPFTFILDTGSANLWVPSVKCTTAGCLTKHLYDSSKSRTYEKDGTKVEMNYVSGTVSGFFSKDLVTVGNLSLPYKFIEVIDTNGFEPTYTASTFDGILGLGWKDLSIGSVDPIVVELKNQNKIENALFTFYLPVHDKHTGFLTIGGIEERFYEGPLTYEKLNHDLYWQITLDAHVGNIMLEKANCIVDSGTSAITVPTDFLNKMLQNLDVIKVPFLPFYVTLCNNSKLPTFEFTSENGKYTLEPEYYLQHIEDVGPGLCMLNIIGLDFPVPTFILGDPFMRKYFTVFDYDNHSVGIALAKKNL
Sequence of Cathepsin D (P07339 65-162 limits assumed): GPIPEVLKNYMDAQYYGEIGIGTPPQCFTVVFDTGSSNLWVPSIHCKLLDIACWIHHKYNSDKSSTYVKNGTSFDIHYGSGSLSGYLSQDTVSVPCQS
Sequence of Cathepsin D (P07339 169-412 limits assumed): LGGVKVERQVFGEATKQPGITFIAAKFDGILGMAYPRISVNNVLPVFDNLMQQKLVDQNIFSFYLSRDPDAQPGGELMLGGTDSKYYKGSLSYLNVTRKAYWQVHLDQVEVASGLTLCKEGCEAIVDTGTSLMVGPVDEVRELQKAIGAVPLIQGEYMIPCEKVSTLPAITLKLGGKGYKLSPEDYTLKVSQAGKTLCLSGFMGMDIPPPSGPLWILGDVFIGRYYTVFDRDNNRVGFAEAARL
Sequence of Plasmepsin II (Plasmodium falciparum) (P46925 125-453 limits assumed): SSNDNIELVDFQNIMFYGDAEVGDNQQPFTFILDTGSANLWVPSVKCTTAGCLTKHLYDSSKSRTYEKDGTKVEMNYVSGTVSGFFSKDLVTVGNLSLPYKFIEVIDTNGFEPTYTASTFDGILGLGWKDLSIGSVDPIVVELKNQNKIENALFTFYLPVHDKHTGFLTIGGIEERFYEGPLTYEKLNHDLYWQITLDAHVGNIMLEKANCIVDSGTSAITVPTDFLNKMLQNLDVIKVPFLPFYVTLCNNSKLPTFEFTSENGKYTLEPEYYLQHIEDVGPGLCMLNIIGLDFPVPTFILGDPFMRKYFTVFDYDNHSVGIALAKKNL

Regarding `CC(C)C[C@H](NC(=O)[C@H](C)NC(=O)C[C@H](O)[C@H](COCc1ccc(Br)cc1)NC(=O)[C@@H](NC(=O)c1ccccn1)C(C)C)C(N)=O`, in the data set with Plasmodium falciparum [1], the IC50 turned out to be 5000 nM. On Plasmepsin II [2], this compound had a Ki of 0.5 nM.

As for `Cc1ccc(-c2ccc(C[C@H](NC[C@H](O)[C@H](Cc3ccccc3)NC(=O)[C@@H](NC(=O)c3ccccn3)C(C)C)C(N)=O)cc2)cc1`, the IC50 in the data set on Plasmodium falciparum [1] was 5000 nM. For the same compound, the EC50 in the data set on Plasmodium falciparum [3] stood at 1600 nM.

Regarding `CC(C)C[C@H](NC(=O)[C@H](CC#N)NC(=O)C[C@H](O)[C@H](Cc1ccccc1)NC(=O)[C@@H](NC(=O)c1ccccn1)C(C)C)C(N)=O`, the inhibition in [4] was 88.2%; in data set [6], 76.9%. Moreover, the IC50 came out at 141 nM at Plasmepsin II [5] and 50 nM against Cathepsin D. Further, the values for the Activity (in data set [7]; in the data set with CHO [10]) were 88% and “Non-toxic”, respectively. In addition, the inhibition result in [8] was “inactive”. Also, the Ratio IC50 in [9] turned out to be 1.4.

On to `Cc1cccc(C)c1OCC(=O)N[C@@H](Cc1ccccc1)[C@@H](O)C[C@H](CC(C)C)NC(=O)[C@H](C(C)C)N1CCCNC1=O`, for which the IC50 in the data set with Plasmodium falciparum [1] is 5000 nM. The compound also yielded a Ki on Plasmepsin II [2] of 357 nM. The Ratio Ki in [11] is 10.

In the case of `C#CCNC(=O)[C@H](Cc1ccccc1)NC(=O)C[C@H](O)[C@H](Cc1ccccc1)NC(=O)[C@@H](NC(=O)c1ccccn1)C(C)C`, in data set [4], the inhibition entry is “Active”. The half-maximal inhibitory concentration (IC50) at Plasmepsin II [5] amounted to 22 nM; at Cathepsin D, 50 nM; with Plasmodium falciparum [1], 9200 nM. Besides, in data set [6], the inhibition amounted to 76.9%. The Activity was 36.1% in [7] and “Non-toxic” in the data set with CHO [10]. Moreover, in [8], the inhibition result was “inactive”. Also, the Ratio IC50 in data set [9] is 10.6.

As for `CC(C)C[C@H](NC(=O)[C@H](CCl)NC(=O)C[C@H](O)[C@H](Cc1ccccc1)NC(=O)[C@@H](NC(=O)c1ccccn1)C(C)C)C(N)=O`, the inhibition entry in data set [4], in [8] and in data set [13] was “Active” each time. For the same compound, the values for the IC50 at Plasmepsin II [5] and at Cathepsin D were 28 nM and 50 nM, respectively. At Plasmepsin II [12], this compound gave a Ki of 35.7 nM. In data set [6], this compound yielded an inhibition of 76.9%. Moreover, in [9], the Ratio IC50 was 3.3. The Activity result with CHO [10], in the data set with CHO [14] and in the data set on CHO [15] was “Non-toxic” throughout.

For `C#CC[C@H](NC(=O)C[C@H](O)[C@H](Cc1ccccc1)NC(=O)[C@@H](NC(=O)c1ccccn1)C(C)C)C(=O)N[C@@H](CC(C)C)C(N)=O`, the inhibition result in [4], in data set [8] and in data set [13] was “Active” throughout. Besides, the values for the IC50 at Plasmepsin II [5], against Cathepsin D and in the data set on Plasmodium falciparum [1] were 333 nM, 50 nM and 7700 nM, respectively. At Plasmepsin II [12], this compound came in with a Ki of 333 nM. This compound came in with an inhibition in data set [6] of 76.9%. The Activity result in the data set on CHO [10] is “Non-toxic”.

With `CC(C)CC(=O)N[C@H](C(=O)N[C@H](C(=O)N[C@@H](CC(C)C)[C@@H](O)CC(=O)N[C@@H](C)C(=O)N[C@@H](CC(C)C)[C@@H](O)CC(=O)O)C(C)C)C(C)C`, the inhibition worked out at 82.8% in data set [4] and 97.8% in data set [6]. Further, the Activity in data set [7] was determined as 85.2%.

With `CC(C)C[C@H](NC(=O)[C@H](C)NC(=O)C[C@H](O)[C@H](Cc1ccccc1)NC(=O)[C@@H](NC(=O)c1ccccn1)C(C)C)C(N)=O`, the IC50 in the data set with Plasmodium falciparum [1] was determined as 5000 nM. Moreover, the Ratio Ki in [16] stood at 38. For the same compound, in the data set with Plasmodium falciparum [17], the inhibition at 20 µM was determined as 54%.

The record behind these values is ChEMBL document CHEMBL1157812, “Mechanism-based inhibitors of the aspartyl protease plasmepsin II as potential antimalarial agents” (J Med Chem, 2010).
